ChEMBL document CHEMBL3259660, “Haloemodin as novel antibacterial agent inhibiting DNA gyrase and bacterial topoisomerase I” (J Med Chem, 2014)
≈ marks a conversion by molar mass, not a printed value. Calls of active or inactive are those of the source. No cut-off for these calls is given here.

Columns and labels:
Pseudomonas aeruginosa [1] = test: Antibacterial activity against Pseudomonas aeruginosa ATCC 27853 assessed as growth inhibition by agar dilution assay; type: functional
In short: (§1)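 Agar dilution MIC per CLSI (aerobic and anaerobic methods); compounds dissolved in DMSO, reference antibiotics in sterile water. MIC taken as lowest concentration with no visible growth; determined at least twice on separate days, higher value reported. Clinical isolate ranges summarized as MIC50/MIC90.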

Staphylococcus aureus [2] = test: Antibacterial activity against Staphylococcus aureus ATCC 29213 assessed as growth inhibition by agar dilution assay; type: functional; in short: as §1
Escherichia coli = test: Antibacterial activity against Escherichia coli ATCC 25922 assessed as growth inhibition by agar dilution assay; type: functional; in short: as §1
[3] = Cytotoxicity against CHL cells assessed as cell viability after 24 hrs by MTT assay; type: cell-based, Cricetulus griseus; conditions: chinese hamster
In short: (§2)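 CHL fibroblasts seeded at about 5 × 10^4 cells/mL, incubated overnight at 37 °C, 5% CO2, then exposed to compound at different concentrations for 24 h. Viability read by MTT, absorbance at 570 nm, relative to cells in medium alone (100%). Triplicate.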

Staphylococcus aureus [4] = test: microbe, parasite or virus in culture; type: functional; conditions: ATCC 6538
Bacillus cereus = test: Antibacterial activity against Bacillus cereus ATCC 10231 assessed as growth inhibition by agar dilution assay; type: functional
[5] = tested on: Brevibacillus laterosporus; test: Antibacterial activity against Brevibacillus laterosporus ATCC 64 assessed as growth inhibition by agar dilution assay; type: functional
[6] = Cytotoxicity against CHL cells assessed as cell viability at 0.256 mg/ml after 24 hrs by MTT assay; type: cell-based, Cricetulus griseus; conditions: chinese hamster, read-out: Activity; in short: as §2
Pseudomonas aeruginosa [7] = test: Antibacterial activity against Pseudomonas aeruginosa assessed as growth inhibition by agar dilution assay; type: functional
In short: (§3)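 CLSI agar dilution MIC against aerobic and anaerobic strains. Test compounds were dissolved in DMSO and reference antibiotics in sterile water. MIC was taken as the lowest concentration showing no bacterial growth. Each MIC was determined at least twice on separate days, and the higher value was reported. E. coli PQ 37 was cultured in LA medium.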

Staphylococcus aureus [8] = test: In vivo antibacterial activity against Staphylococcus aureus in New zealand rabbit keratitis model assessed as suppression of conjuctival congestion, conjuctival chemosis, infiltration, operative ulcer area and depth at 3 mg/ml administered topically every 4 hrs for four doses every day for 10 days starting 24 hrs post-infection by slit lamp biomicroscopy; type: functional, organism-based
In short: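 NZW rabbits (2.0−3.0 kg), anesthetized with iv sodium pentobarbital 30 mg/kg, given intracorneal S. aureus (about 7.5 × 10^6 CFU) from an overnight LB culture. Starting 24 h post-infection, 30 μL drops applied topically per eye every 4 h, four doses daily (8 a.m.–8 p.m.), for 10 days, masked. Test compound in PEG–water (1:1). Slit-lamp biomicroscopy before and after.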

Staphylococcus aureus [9] = test: Antibacterial activity against methicillin-sensitive Staphylococcus aureus assessed as growth inhibition by agar dilution assay; type: functional; in short: as §1
Staphylococcus aureus [10] = test: Antibacterial activity against methicillin-resistant Staphylococcus aureus assessed as growth inhibition by agar dilution assay; type: functional; in short: as §3
[11] = tested on: Staphylococcus epidermidis; test: Antibacterial activity against methicillin-sensitive Staphylococcus epidermidis assessed as growth inhibition by agar dilution assay; type: functional; in short: as §1
[12] = tested on: Staphylococcus epidermidis; test: Antibacterial activity against methicillin-resistant Staphylococcus epidermidis assessed as growth inhibition by agar dilution assay; type: functional; in short: as §3
Streptococcus pneumoniae [13] = test: Antibacterial activity against Streptococcus pneumoniae ATCC 49619 assessed as growth inhibition by agar dilution assay; type: functional; in short: as §1
Streptococcus pneumoniae [14] = test: Antibacterial activity against Streptococcus pneumoniae assessed as growth inhibition by agar dilution assay; type: functional; in short: as §1
Bacteroides fragilis [15] = test: Antibacterial activity against Bacteroides fragilis ATCC 25285 assessed as growth inhibition by agar dilution assay; type: functional; in short: as §1
Bacteroides fragilis [16] = test: Antibacterial activity against Bacteroides fragilis assessed as growth inhibition by agar dilution assay; type: functional; in short: as §1

Row | Structure (SMILES) | MIC (Pseudomonas aeruginosa [1]) [µg/mL] | MIC (Staphylococcus aureus [2]) [µg/mL] | MIC (Escherichia coli) [µg/mL] | MIC (Staphylococcus aureus [4]) [µg/mL] | MIC (Bacillus cereus) [µg/mL] | MIC [5] [µg/mL] | viability at 24 h, 0.256 mg/ml [6] [%] | also measured
1 | CCN1CCN(C(=O)N[C@@H](C(=O)N[C@@H]2C(=O)N3[C@@H]2SC(C)(C)[C@@H]3C(=O)[O-])c2ccccc2)C(=O)C1=O.[Na+] [PIPERACILLIN SODIUM] | 4 |  | 4 |  |  |  |  | MIC (Pseudomonas aeruginosa [7]): 2 µg/mL
2 | CC1COc2c(N3CCN(C)CC3)c(F)cc3c(=O)c(C(=O)O)cn1c23 (stereo not drawn) |  |  |  |  |  |  |  | inhibition (Staphylococcus aureus [8]): Active
3 | Cc1c(Cl)c(O)c2c(c1Cl)C(=O)c1c(Cl)c(O)cc(O)c1C2=O | > 256 | 16 (≈ 42.8 µM) | > 256 | 8 (≈ 21.4 µM) | 8 (≈ 21.4 µM) | 8 (≈ 21.4 µM) | > 75 | IC90 at 24 h [3]: 256 µg/mL (≈ 685 µM)
4 | CN[C@H](CC(C)C)C(=O)N[C@H]1C(=O)N[C@@H](CC(N)=O)C(=O)N[C@H]2C(=O)N[C@H]3C(=O)N[C@H](C(=O)N[C@H](C(=O)O)c4cc(O)cc(O)c4-c4cc3ccc4O)[C@H](O)c3ccc(c(Cl)c3)Oc3cc2cc(c3O[C@@H]2O[C@H](CO)[C@@H](O)[C@H](O)[C@H]2O[C@H]2C[C@](C)(N)[C@H](O)[C@H](C)O2)Oc2ccc(cc2Cl)[C@H]1O.Cl [VANCOMYCIN HYDROCHLORIDE] |  |  |  |  | 2 | 2 |  | 
5 | CO[C@@]1(NC(=O)Cc2cccs2)C(=O)N2C(C(=O)[O-])=C(COC(N)=O)CS[C@@H]21.[Na+] [CEFOXITIN SODIUM] |  | 2 |  |  |  |  |  | MIC (Staphylococcus aureus [9]): 0.5 µg/mL; MIC (Staphylococcus aureus [10]): 128 µg/mL; MIC [11]: 1 µg/mL; MIC [12]: 128 µg/mL
6 | CC1(C)S[C@@H]2[C@H](NC(=O)Cc3ccccc3)C(=O)N2[C@H]1C(=O)[O-].[Na+] [PENICILLIN G SODIUM] |  |  |  |  |  |  |  | MIC (Streptococcus pneumoniae [13]): 0.25 µg/mL; MIC (Streptococcus pneumoniae [14]): 8 µg/mL
7 | CCC[C@@H]1C[C@@H](C(=O)N[C@@H]([C@H]2O[C@H](SC)[C@H](OP(=O)(O)O)[C@@H](O)[C@H]2O)[C@H](C)Cl)N(C)C1 [CLINDAMYCIN PHOSPHATE] |  |  |  |  |  |  |  | MIC (Bacteroides fragilis [15]): 0.5 µg/mL; MIC (Bacteroides fragilis [16]): 0.03 µg/mL

Second part, led by results:

Row | MIC (Pseudomonas aeruginosa [1]) [µg/mL] | MIC (Staphylococcus aureus [2]) [µg/mL] | MIC (Escherichia coli) [µg/mL] | MIC (Staphylococcus aureus [4]) [µg/mL] | MIC (Bacillus cereus) [µg/mL] | MIC [5] [µg/mL] | Structure (SMILES) | viability at 24 h, 0.256 mg/ml [6] [%] | also measured
8 | > 256 | 16 (≈ 37.4 µM) | > 256 | 8 (≈ 18.7 µM) | 8 (≈ 18.7 µM) | 8 (≈ 18.7 µM) | Cc1cc(O)c2c(c1)C(=O)c1c(Br)c(O)c(Br)c(O)c1C2=O | > 75 | IC90 at 24 h [3]: 128 µg/mL (≈ 299 µM)
9 | > 256 | 16 (≈ 24.7 µM) | > 256 | 8 (≈ 12.3 µM) | 8 (≈ 12.3 µM) | 8 (≈ 12.3 µM) | Cc1cc2c(c(O)c1I)C(=O)c1c(O)c(I)c(O)c(I)c1C2=O | > 75 | IC90 at 24 h [3]: 128 µg/mL (≈ 198 µM)
10 | > 256 | 64 (≈ 149 µM) | > 256 | 32 (≈ 74.3 µM) | 32 (≈ 74.3 µM) | 32 (≈ 74.3 µM) | Cc1cc(O)c2c(c1)C(=O)c1c(Cl)c(O)c(I)c(O)c1C2=O | > 75 | 
11 | > 256 | 32 (≈ 80.8 µM) | > 256 | 16 (≈ 40.4 µM) | 16 (≈ 40.4 µM) | 16 (≈ 40.4 µM) | Cc1cc(O)c2c(c1)C(=O)c1cc(O)c(I)c(O)c1C2=O | > 75 | 
